ChEMBL document CHEMBL1157042, “Triazole incorporated thiazoles as a new class of anticonvulsants: design, synthesis and in vivo screening” (Eur J Med Chem, 2010)
Active and inactive are the calls of the source.

How the values were obtained:
[1] = Neurotoxicity in ip dosed Swiss albino mouse after 4 hrs; type: toxicity, organism-based; conditions: in vivo
Method in brief: (§1)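 Albino mice of either sex (25–30 g), 6 per group, received i.p. doses of 30, 100 and 300 mg/kg in polyethylene glycol. Trained mice were tested on the rotorod at 0.5 h and 4.0 h. Neurotoxicity was failure to keep balance on the rod for at least 1 min in each trial. The value recorded is the minimum dose affecting half or more of the mice.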

[2] = Neurotoxicity in ip dosed Swiss albino mouse after 0.5 hrs; type: toxicity, organism-based; conditions: in vivo; method in brief: as §1
Mus musculus [3] = test: Anticonvulsant activity in ip dosed Swiss albino mouse assessed as inhibition of maximum electric shock-induced motor impairment after 0.5 hrs; type: functional; conditions: read-out: MED
Mus musculus [4] = test: Anticonvulsant activity in Swiss albino mouse assessed as inhibition of PTZ-induced motor impairment at 300 mg/kg, ip after 0.5 hrs; type: functional, organism-based; design: dose 300 mg/kg
Method in brief: (§2)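 Albino mice of either sex (25–30 g), 6 per group. Test compound was given i.p. in polyethylene glycol at 30, 100 or 300 mg/kg, and subcutaneous pentylenetetrazole challenge followed 0.5 h or 4.0 h later. Activity was scored as protection in half or more of the mice.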

Mus musculus [5] = test: Anticonvulsant activity in ip dosed Swiss albino mouse assessed as inhibition of maximum electric shock-induced motor impairment after 4 hrs; type: functional; conditions: read-out: MED
[6] = Toxicity in ip dosed Swiss albino mouse after 24 hrs; type: organism-based; conditions: in vivo
Method in brief: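 Albino mice of either sex (25–30 g), in groups of 10, received a range of i.p. doses in polyethylene glycol until at least three points fell within 10–90% effect. Mortality was scored 24 h after injection.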

Mus musculus [7] = test: Anticonvulsant activity in po dosed Swiss albino mouse assessed as inhibition of maximum electric shock-induced motor impairment after 2 hrs; type: functional
Method in brief: (§3)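 Phase IV: same procedure as i.p. phase II (MES protection, or rotorod failure for at least 1 min per trial), but drugs were given orally. Groups of 10 albino mice got a dose range yielding at least three points within 10–90% effect. ED50 or TD50 was read at the indicated time via Litchfield–Wilcoxon.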

Mus musculus [8] = test: Anticonvulsant activity in ip dosed Swiss albino mouse assessed as inhibition of PTZ-induced motor impairment; type: functional
Mus musculus [9] = test: Anticonvulsant activity in Swiss albino mouse assessed as inhibition of PTZ-induced motor impairment at 300 mg/kg, ip after 4 hrs; type: functional, organism-based; design: dose 300 mg/kg; method in brief: as §2
Mus musculus [10] = test: Sedative-hypnotic activity in ip dosed Swiss albino mouse after 24 hrs; type: organism-based; conditions: in vivo
Mus musculus [11] = test: Anticonvulsant activity in ip dosed Swiss albino mouse assessed as inhibition of PTZ-induced motor impairment after 0.5 hrs; type: functional; conditions: read-out: MED
Method in brief: (§4)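 Albino mice of either sex (25–30 g), 6 per group, dosed i.p. in polyethylene glycol at 30, 100 or 300 mg/kg. Subcutaneous pentylenetetrazole was given at 0.5 h or 4.0 h, and mice were watched for 30 min. Protection meant no threshold seizure (single clonic spasm episode of at least 5 s). The value is the minimum dose protecting half or more.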

Mus musculus [12] = test: Neurotoxicity in Swiss albino mouse at 300 mg/kg, ip after 4 hrs; type: toxicity, organism-based; design: dose 300 mg/kg, route intraperitoneal; conditions: in vivo
Mus musculus [13] = test: Anticonvulsant activity in Swiss albino mouse assessed as inhibition of maximum electric shock-induced motor impairment at 300 mg/kg, ip after 4 hrs; type: functional, organism-based; design: dose 300 mg/kg
Method in brief: (§5)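 Albino mice of either sex (25–30 g), 6 per group, given drug i.p. in polyethylene glycol at 30, 100 and 300 mg/kg. Maximal electroshock was applied at 0.5 h and 4.0 h. Protection meant abolition of hind limb tonic extension.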

Mus musculus [14] = test: Anticonvulsant activity in ip dosed Swiss albino mouse assessed as inhibition of PTZ-induced motor impairment after 4 hrs; type: functional; conditions: read-out: MED; method in brief: as §4
Mus musculus [15] = test: Neurotoxicity in Swiss albino mouse at 300 mg/kg, ip after 0.5 hrs; type: toxicity, organism-based; design: dose 300 mg/kg, route intraperitoneal; conditions: in vivo
Mus musculus [16] = test: Anticonvulsant activity in Swiss albino mouse assessed as inhibition of maximum electric shock-induced motor impairment at 300 mg/kg, ip after 0.5 hrs; type: functional, organism-based; design: dose 300 mg/kg; method in brief: as §5
Mus musculus [17] = test: Protective index, ratio of TD50 for neurotoxicity in po dosed Swiss albino mouse to ED50 for inhibition of maximal electroshock-induced seizures po dosed Swiss albino mouse; type: functional
Mus musculus [18] = organism: Mus musculus; test: Protective index, ratio of TD50 for neurotoxicity in Swiss albino mouse to ED50 for inhibition of PTZ-induced motor impairment Swiss albino mouse; type: functional
Mus musculus [19] = organism: Mus musculus; test: Protective index, ratio of TD50 for neurotoxicity in Swiss albino mouse to ED50 for inhibition of maximal electroshock-induced seizures Swiss albino mouse; type: functional
[20] = Neurotoxicity in po dosed Swiss albino mouse after 2 hrs; type: toxicity, organism-based; conditions: in vivo; method in brief: as §3
Mus musculus [21] = test: Anticonvulsant activity in ip dosed Swiss albino mouse assessed as inhibition of maximum electric shock-induced motor impairment; type: functional
Mus musculus [22] = organism: Mus musculus; test: Ratio of HD50 for hypnotic activity in Swiss albino mouse to ED50 for inhibition of PTZ-induced motor impairment Swiss albino mouse; type: functional
Method in brief: (§6)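 Ratio of HD50 to i.p. ED50 (scPTZ or MES). HD50, in mg/kg, came from loss of righting reflex in i.p.-dosed albino mice, with a dose range analysed as for phase II ED50.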

[23] = Neurotoxicity in ip dosed Swiss albino mouse; type: toxicity, organism-based; conditions: in vivo
Mus musculus [24] = organism: Mus musculus; test: Ratio of HD50 for hypnotic activity in Swiss albino mouse to ED50 for inhibition of maximal electroshock-induced seizures Swiss albino mouse; type: functional; method in brief: as §6

SMILES	MTD at 4 h [1] [mg/kg]	MTD at 0.5 h [2] [mg/kg]	minimal effective dose (Mus musculus [3]) [mg/kg]	inhibition (Mus musculus [4])	minimal effective dose (Mus musculus [5]) [mg/kg]	inhibition (Mus musculus [9])	Activity (Mus musculus [12])	Activity (Mus musculus [15])	further results
O=C1NC(=O)C(c2ccccc2)(c2ccccc2)N1 [PHENYTOIN]	100	100	30	inactive	30	inactive	–	–	LD50 at 24 h [6]: 224 mg/kg; ED50 (Mus musculus [7]): 9.16 mg/kg; ED50 (Mus musculus [8]): > 300 mg/kg; HD50 (Mus musculus [10]): 182 mg/kg
COc1ccccc1-n1c(Nc2nc(-c3ccc(Cl)cc3)cs2)n[nH]c1=S	–	300	100	–	100	inactive	Non-toxic	–	minimal effective dose (Mus musculus [11]): 100 mg/kg
Cc1ccccc1-n1c(Nc2nc(-c3ccc(Cl)cc3)cs2)n[nH]c1=S	300	300	100	inactive	–	–	–	–	inhibition (Mus musculus [13]): inactive; minimal effective dose (Mus musculus [14]): 300 mg/kg
COc1ccccc1-n1c(Nc2nc(-c3ccccc3)cs2)n[nH]c1=S	–	–	100	inactive	300	inactive	Non-toxic	Non-toxic	–
Cc1ccccc1-n1c(Nc2nc(-c3ccccc3)cs2)n[nH]c1=S	300	–	100	inactive	–	inactive	–	Non-toxic	inhibition (Mus musculus [13]): inactive
COc1ccccc1-n1c(Nc2nc(-c3ccc([N+](=O)[O-])cc3)cs2)n[nH]c1=S	300	100	100	inactive	100	inactive	–	–	–
Cc1ccc(-n2c(Nc3nc(-c4ccccc4)cs3)n[nH]c2=S)cc1	–	–	–	–	300	inactive	Non-toxic	Non-toxic	minimal effective dose (Mus musculus [11]): 300 mg/kg; inhibition (Mus musculus [16]): inactive
Cc1ccc(-n2c(Nc3nc(-c4ccc(Cl)cc4)cs3)n[nH]c2=S)cc1	300	–	300	inactive	300	inactive	–	Non-toxic	–
COc1ccccc1-n1c(Nc2nc(-c3ccc(Br)cc3)cs2)n[nH]c1=S	300	100	300	inactive	300	inactive	–	–	–
COc1ccc(-n2c(Nc3nc(-c4ccc([N+](=O)[O-])cc4)cs3)n[nH]c2=S)cc1	300	–	100	inactive	300	–	–	Non-toxic	minimal effective dose (Mus musculus [14]): 300 mg/kg
CCCC(CCC)C(=O)[O-].[Na+] [VALPROATE SODIUM]	–	–	–	–	–	–	–	–	ED50 (Mus musculus [8]): 149 mg/kg
Cc1ccccc1-n1c(Nc2nc(-c3ccc(Br)cc3)cs2)n[nH]c1=S	–	–	30	–	30	–	Non-toxic	Non-toxic	minimal effective dose (Mus musculus [11]): 100 mg/kg; Ratio TD50/ED50 (Mus musculus [17]): 17.7; LD50 at 24 h [6]: 834 mg/kg; ED50 (Mus musculus [7]): 49.9 mg/kg; Ratio TD50/ED50 (Mus musculus [18]): 8.3; ED50 (Mus musculus [8]): 81.6 mg/kg; Ratio TD50/ED50 (Mus musculus [19]): 51; TD50 at 2 h [20]: 884 mg/kg; ED50 (Mus musculus [21]): 13.4 mg/kg; Ratio (Mus musculus [22]): 7.74; TD50 [23]: 684 mg/kg; minimal effective dose (Mus musculus [14]): 300 mg/kg; Ratio (Mus musculus [24]): 47.16; HD50 (Mus musculus [10]): 632 mg/kg
